The species named for one assay is Homo sapiens. The assay is described as follows: Selectivity ratio of Ki for human adenosine A2A receptor to Ki for human adenosine A3 receptor.
The next assay addresses T1, Adenosine receptor A2b (Homo sapiens, UniProt P29275).
T1 sequence (P29275 whole entry): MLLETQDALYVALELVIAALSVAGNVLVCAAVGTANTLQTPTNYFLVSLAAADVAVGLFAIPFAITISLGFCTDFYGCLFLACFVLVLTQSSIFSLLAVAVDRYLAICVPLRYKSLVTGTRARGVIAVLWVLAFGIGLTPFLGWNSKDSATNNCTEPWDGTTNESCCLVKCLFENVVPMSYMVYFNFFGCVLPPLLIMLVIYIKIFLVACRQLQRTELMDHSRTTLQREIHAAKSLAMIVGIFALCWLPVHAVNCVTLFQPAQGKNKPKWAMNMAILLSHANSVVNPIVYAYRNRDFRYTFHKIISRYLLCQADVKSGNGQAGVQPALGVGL
The assay is described as follows: Antagonist activity at human adenosine A2B receptor expressed in CHO cells assessed as inhibition of NECA-induced adenylyl cyclase activity. It counts as functional, cell-based. In a few lines: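 Membranes from CHO cells transfected with hA2B receptor incubated 20 min with 100 nM NECA, 150,000 cpm [α-32P]ATP and varying antagonist concentrations, in mixture lacking EGTA and NaCl. Ki derived from concentration-dependent inhibition of NECA-stimulated adenylyl cyclase activity; n = 3–6.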

For another assay, the target named is T2, Adenosine receptor A1 (Homo sapiens, UniProt P30542).
T2 sequence (P30542 whole entry): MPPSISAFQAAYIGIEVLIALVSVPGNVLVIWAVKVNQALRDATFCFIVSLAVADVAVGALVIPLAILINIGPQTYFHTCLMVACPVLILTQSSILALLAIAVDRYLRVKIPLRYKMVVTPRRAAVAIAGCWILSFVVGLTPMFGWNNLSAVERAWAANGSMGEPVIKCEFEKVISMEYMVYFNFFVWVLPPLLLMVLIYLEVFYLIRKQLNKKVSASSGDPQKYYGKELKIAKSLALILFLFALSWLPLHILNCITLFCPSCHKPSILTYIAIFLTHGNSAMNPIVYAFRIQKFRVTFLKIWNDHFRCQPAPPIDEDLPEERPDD
The assay can be described thus: Displacement of [3H]CCPA from human adenosine A1 receptor expressed in CHO cells by Top Count analysis. It counts as cell-based. In a few lines:
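Tritiated-radioligand competition binding at hA1 receptor, 3 h at room temperature; nonspecific binding with 1 mM theophylline. Separation by GF/B glass-fibre filtration, filter radioactivity counted by scintillation (57% efficiency). Ki from competition curves by nonlinear curve fitting.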
Background: In a radioligand displacement assay an active substance lowers the binding of a labelled ligand.

Assay [1] deals with Adenosine receptors; A1 & A3 (Homo sapiens) (UniProt P30542+P0DMS8). The assay can be described thus: Selectivity ratio of Ki for human adenosine A1 receptor to Ki for human adenosine A3 receptor.
The next assay concerns the target Adenosine receptor A2a (Homo sapiens, UniProt P29274). The assay can be described thus: Displacement of [3H]NECA from human adenosine A2A receptor expressed in CHO cells by Top Count analysis. It is filed as cell-based.
In the next assay the target is T3, Adenosine receptor A3 (Homo sapiens, UniProt P0DMS8).
T3 sequence (P0DMS8 whole entry): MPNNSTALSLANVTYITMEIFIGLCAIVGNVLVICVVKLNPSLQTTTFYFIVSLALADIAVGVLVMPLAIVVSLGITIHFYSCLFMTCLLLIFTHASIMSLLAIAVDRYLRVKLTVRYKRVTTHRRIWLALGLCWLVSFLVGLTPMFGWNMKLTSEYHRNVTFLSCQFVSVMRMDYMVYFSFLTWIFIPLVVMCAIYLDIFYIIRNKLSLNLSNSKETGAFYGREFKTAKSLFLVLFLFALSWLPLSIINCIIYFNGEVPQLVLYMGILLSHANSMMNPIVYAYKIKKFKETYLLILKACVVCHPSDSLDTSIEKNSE
The assay can be described thus: Displacement of [3H]HEMADO from human adenosine A3 receptor expressed in CHO cells by Top Count analysis. It counts as cell-based. An outline of the steps:
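Competition against [3H]HEMADO binding at hA3 receptor in CHO cells, 3 h at room temperature; nonspecific binding defined with 100 µM R-PIA.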

The structures appear in SMILES notation. Bounds are passed on as bounds.

Adenosine receptor A2a, sequence (P29274 whole entry): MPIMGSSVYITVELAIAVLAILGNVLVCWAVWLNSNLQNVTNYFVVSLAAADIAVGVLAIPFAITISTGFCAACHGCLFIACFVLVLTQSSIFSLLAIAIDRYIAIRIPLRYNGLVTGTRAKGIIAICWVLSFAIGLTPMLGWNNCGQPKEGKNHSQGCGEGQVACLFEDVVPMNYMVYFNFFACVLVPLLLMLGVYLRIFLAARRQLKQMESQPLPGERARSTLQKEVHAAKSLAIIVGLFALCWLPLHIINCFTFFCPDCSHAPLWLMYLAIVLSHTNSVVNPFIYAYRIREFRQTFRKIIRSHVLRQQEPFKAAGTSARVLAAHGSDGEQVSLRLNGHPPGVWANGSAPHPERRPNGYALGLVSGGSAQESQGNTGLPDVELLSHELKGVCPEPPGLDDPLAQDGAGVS

By Ki is commonly meant a measure of affinity in units of concentration, obtained from inhibition or displacement. On to `CCOC(=O)c1nc(N)nc2nn(CC(C)(C)C)cc12`, for which the Ratio Ki in the assay filed under Homo sapiens was 0.48; in assay [1], 0.38. Also, the Ki was more than 15 µM on Adenosine receptor A2b, 4 µM at Adenosine receptor A1, 5 µM on Adenosine receptor A2a and 10.4 µM on Adenosine receptor A3.
On to `CC(C)(C)Cn1cc2c(C(N)=O)nc(N)nc2n1`, for which the Ratio Ki is more than 4.1 in the assay filed under Homo sapiens and more than 4.6 in assay [1]. The Ki on Adenosine receptor A2b was more than 20 µM; at Adenosine receptor A1, more than 90 µM; at Adenosine receptor A2a it was more than 80 µM; at Adenosine receptor A3, 19.7 µM.
As to `CCOC(=O)c1nc(NC(=O)Cc2ccccc2)nc2nn(C(C)C)cc12`, the Ratio Ki in the assay listed under Homo sapiens was 0.66; in assay [1], 0.04. The Ki at Adenosine receptor A2b is more than 10 µM; on Adenosine receptor A1, 0.6 µM; at Adenosine receptor A2a, 8.8 µM; at Adenosine receptor A3, 13.3 µM.
With `CCOC(=O)c1nc(NC(=O)c2ccc(C)cc2)nc2nn(CCc3ccccc3)cc12`, the Ratio Ki was 2 in the assay filed under Homo sapiens and more than 33 in assay [1]. For the same compound, the Ki at Adenosine receptor A2b is more than 20 µM; at Adenosine receptor A1 it was more than 100 µM; on Adenosine receptor A2a it was 6 µM; on Adenosine receptor A3, 3 µM.

Source of the values: ChEMBL document CHEMBL3407439, “A facile and novel synthesis of N(2)-, C(6)-substituted pyrazolo[3,4-d]pyrimidine-4 carboxylate derivatives as adenosine receptor antagonists” (Eur J Med Chem, 2015).
